# Compounds with a hit are over-represented: about 12% of the library has one in this group of screens.
# PKD1 inh: inhibitors of human PKD1 kinase; 0.056% of 200,000 active; Q15139; inhibition, % (test concentration not listed); PKD1 kinase fluorescence polarization assay
# Wee1 stabilizer: inhibitors of human Wee1 degradation; HeLa Luc-Wee1K328M stability, luciferase luminescence; 100% = proteasome inhibitor MG132 effect; reporter increase, % at 5 µM; 1.2% of 220,000 active;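 active = activation above the mean of all tested compounds plus 3 SD, set per screening run, cut at about 8.8% in these data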;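 note: cells exposed to compound for 20 h before luminescence read; 0% = DMSO alone and 100% = MG132 at 30 µM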
# Rad51 HR inh: blocks human Rad51 in homologous recombination | hRad51 DNA strand exchange, fluorescence dequenching | 0.085% of 200,000 active | AID 1385 | inhibition, % at 10 µM | Q06609;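 active = inhibition above 40% at the single screening dose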;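 note: 0% = DMSO control wells and 100% = blanks with heterologous ssDNA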
# Target sequence (Q06609 whole entry, looked up): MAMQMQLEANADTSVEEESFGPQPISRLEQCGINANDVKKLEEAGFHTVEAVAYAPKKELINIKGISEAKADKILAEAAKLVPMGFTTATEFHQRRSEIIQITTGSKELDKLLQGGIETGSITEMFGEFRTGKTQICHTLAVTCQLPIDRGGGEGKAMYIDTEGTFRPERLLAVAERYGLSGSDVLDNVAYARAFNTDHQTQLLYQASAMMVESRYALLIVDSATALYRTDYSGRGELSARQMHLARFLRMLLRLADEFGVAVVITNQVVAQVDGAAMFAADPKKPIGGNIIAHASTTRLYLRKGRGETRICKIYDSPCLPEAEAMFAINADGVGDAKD
#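 System: human Rad51 nucleoprotein filaments preassembled on unlabelled ssDNA. Reagent: labelled 47-mer dsDNA for strand exchange. Schedule: 30-min compound preincubation and 15-min exchange, both room temperature. Measured by: FRET fluorescence dequenching, excitation 485 nm, emission 520 nm. Read-out: Fluorescence-based percent inhibition, control- and blank-normalised. Benchmarks: plate controls and plate blanks.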
# Arbovirus anti: arbovirus infection inhibition; arbovirus infection cell-based antiviral screen; inhibition, % at 10 µM; 0.37% of 200,000 active; AID 1251; in the data active = inhibition above about 30%
# CHOP inh: CHOP inhibition in unfolded protein response; CHO-K1 CHOP-promoter luciferase, tunicamycin-induced, 15-18 h; inhibition, % at 10 µM; 3.8% of 220,000 active; AID 2732;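 active = compounds that reduced the stress-induced luciferase reporter signal by more than about 70% of percent inhibition, limit read from the data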;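 note: 0% = tunicamycin plus vehicle and 100% = wells without tunicamycin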
# Lmaj promast: reduces viability of Leishmania major promastigotes; inhibition, % at 10 µM; resazurin fluorescence viability; 9% of 200,000 active;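 note: promastigotes grown with compound for 44 hours at 28 °C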
# * = called active by the depositor; i = inactive; x = no result shown. Cut-off read from the data, not from the text of the source, unless noted: active = inhibition above about 50%; inactive = the rest.
SMILES,PKD1 inh,Wee1 stabilizer,Rad51 HR inh,Arbovirus anti,CHOP inh,Lmaj promast
Cc1cc(C)cc(NC(=O)N2CCCN(Cc3c(F)cccc3Cl)CC2)c1,x,0,18,x,26,x
Cc1cc(Cl)c(S(=O)(=O)Nc2ccc3c(c2)OCO3)cc1OCC(N)=O,5,1,-12,1,-8,0
CN1/C(=C\C(=O)c2ccco2)C(C)(C)c2ccccc21,-4,-5,-7,4,25,83*
O=C(COC(=O)C1CC1)Nc1ccccc1Sc1ccccc1,-2,-2,-3,2,29,-5
Cc1cccc(Cn2c(=O)n(-c3ccc(CC(=O)NCc4ccco4)cc3)c(=O)c3sccc32)c1,-5,0,-6,-28,53,63*
O=C(N=Nc1c(O)[nH]c2ccccc12)c1cccc(S(=O)(=O)Nc2ccccc2Cl)c1,2,6,8,-2,17,4
CCc1nn2c(N)c(/C=C3\C=Nc4ccccc43)c(=O)nc2s1,-5,-3,-9,31*,-34,13
Cc1cc([N+](=O)[O-])ccc1NC(=O)C[n+]1ccc(N(C)C)cc1,0,-1,18,6,4,1
O=C(Nc1cccc(Cl)c1N1CCOCC1)c1cccnc1Cl,x,0,x,x,7,x
O=C(OCCN1CCN(c2ncc(C(F)(F)F)cc2Cl)CC1)c1ccc(F)cc1,5,2,-2,-8,57,-5
CCOc1ccc2[nH]c(=O)c(CN(CCN3CCCC3)C(=S)Nc3ccccc3OCC)cc2c1,-5,-2,2,-22,9,98*
CCCCN1C(=O)/C(=C/C=C2/CC(C)(C)CN2C)SC1=S,-10,0,i,-12,-32,59*
CCOC(=O)C1=C(C)N(c2ccc(C)c(C)c2)C(=O)/C1=C\c1ccco1,0,2,1,4,59,16
O=C(c1ccc(Cl)c([N+](=O)[O-])c1)N1CCN(c2ccccn2)CC1,14,-1,6,6,-13,-9
O=S(=O)(c1ccc(NC(=S)Nc2ccccc2)cc1)N1CCOCC1,-10,-2,3,5,13,1
Cc1ccc(S(=O)(=O)N2CCC(C(=O)O)CC2)cc1,1,1,3,8,1,-7
C(=N\Nc1nc(N2CCCC2)nc(N2CCCC2)n1)/c1cccnc1,-3,-3,-4,-6,-34,-2
Cc1cc(C)n(C(C[N+](=O)[O-])c2ccc(Cl)cc2)n1 (stereo unspecified),-1,3,6,6,39,100*
COc1ccc(CCNC(=O)COC(=O)CCC(=O)c2ccc(F)cc2)cc1OC,-4,0,5,0,12,-12
O=C(CN(c1ccc(F)cc1)S(=O)(=O)c1ccc2c(c1)OCCO2)NCc1ccccc1,10,2,x,-5,15,96*
O=C1CCCCC1Sc1nnc(Nc2ccccc2)s1 (stereo unspecified),-2,8.9*,11,5,-19,26
COc1ccc(-n2cc(-c3ccccc3)c3c(=O)[nH]cnc32)cc1,-9,-1,-13,-27,11,3
Cc1ccc(C)c(NC(=O)Cn2cnc3c(oc4ccccc43)c2=O)c1,6,3,1,3,72*,-13
Cc1cc(C)c(NC(=O)CN2C(=O)NC3(CCCCC3)C2=O)c(Cl)c1,-3,2,8,4,71*,3
COc1cc2c(C(=O)OCCN(C)C)c(CSc3ccccc3)n(C)c2cc1Br,-1,10*,0,11,39,7
Cc1ccc(N/N=C(\C#N)C(N)=S)cc1C,-5,1,13,19,7,50*
CC(=O)c1ccc(NC(=O)C(Cc2ccccc2)n2cccc2)cc1 (stereo unspecified),x,-1,x,x,37,x
Cc1ccc(S(=O)(=O)N2CCOCC2)cc1NC(=O)CNCC1CCCCC1,1,1,-11,0,25,74*
